Source: ChEMBL document CHEMBL3853270, “Influence of Birch Bark Triterpenes on Keratinocytes and Fibroblasts from Diabetic and Nondiabetic Donors” (2016)
The source made the active and inactive calls. The calls are words filed in the database; no cut-off is given here.

Assays:
Format in all cases: functional
[1] = system: Fibroblast; test: Effect on pro-inflammatory related gene expression in non-diabetic adult human primary fibroblasts assessed as IL1B mRNA levels at 9.81 uM after 6 hrs by qPCR analysis
[2] = system: Fibroblast; test: Effect on actin cytoskeleton in human diabetic primary fibroblasts assessed as formation of thin elongated cellular body at 10 nM after 2 hrs by rhodamine phalloidin-staining based fluorescence microscopic analysis
How it was run: (§1)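 Subconfluent cells on glass coverslips, collagen type I coated for fibroblasts; keratinocytes starved 2 days before stimulation. Exposure 2 h, then rhodamine-phalloidin staining (1:25 in PBS) and fluorescence microscopy. Controls were DMSO as solvent and PDGF (fibroblasts) or CNF1 (keratinocytes). Where used, p38-MAPK inhibitor LN 950 (100 nM) was added 30 min beforehand.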

[3] = system: Keratinocyte; test: Effect on antiinflammatory related gene expression in diabetic adult human primary keratinocytes assessed as NFKBIA mRNA levels at 9.81 uM after 6 hrs by qPCR analysis
How it was run: (§2)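 Primary keratinocytes from nondiabetic young and adult and diabetic adult donors; 400 000 cells per sample, 6 h exposure at 1.96 or 9.81 μM. RNA extracted and read on a high-throughput qPCR chip. Results are fold change versus 0.1% DMSO solvent control from 5−7 independent experiments over two donors per group, SD, one-way ANOVA with Bonferroni post-test.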

[4] = system: Fibroblast; test: Effect on growth factors related gene expression in non-diabetic young human primary fibroblasts assessed as FGF2 mRNA levels at 1.96 uM after 6 hrs by qPCR analysis
How it was run: (§3)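 Primary human dermal fibroblasts (young or adult nondiabetic, adult diabetic donor) were treated for 6 h against a 0.1% DMSO solvent control. RNA from 320 000 cells per sample was measured by Fluidigm Biomark high-throughput qPCR. Values are fold change relative to solvent control, from four independent experiments, with SD. One-way ANOVA with Bonferroni post-test was applied.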

[5] = system: Fibroblast; test: Effect on pro-inflammatory related gene expression in non-diabetic young human primary fibroblasts assessed as PTGS2 mRNA levels at 9.81 uM after 6 hrs by qPCR analysis
[6] = system: Keratinocyte; test: Effect on chemokines related gene expression in non-diabetic adult human primary keratinocytes assessed as IL8 mRNA levels at 1.96 uM after 6 hrs by qPCR analysis
[7] = system: Fibroblast; test: Effect on growth factors related gene expression in diabetic adult human primary fibroblasts assessed as FGF2 mRNA levels at 1.96 uM after 6 hrs by qPCR analysis; how it was run: as §3
[8] = system: Fibroblast; test: Effect on antioxidant related gene expression in diabetic adult human primary fibroblasts assessed as NFE2L2 mRNA levels at 1.96 uM after 6 hrs by qPCR analysis
[9] = system: Fibroblast; test: Effect on chemokines related gene expression in non-diabetic young human primary fibroblasts assessed as WDR26 mRNA levels at 9.81 uM after 6 hrs by qPCR analysis; how it was run: as §3
[10] = system: Keratinocyte; test: Effect on growth factor related gene expression in non-diabetic young human primary keratinocytes assessed as VEGFA mRNA levels at 9.81 uM after 6 hrs by qPCR analysis
How it was run: (§4)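 Primary human keratinocytes (nondiabetic young or adult, diabetic adult donors) were exposed to compound for 6 h, with 0.1% DMSO as solvent control. Total RNA came from 400 000 cells per sample and was assayed on a Fluidigm Biomark high-throughput qPCR chip. Results are fold change vs solvent control, from 2−4 independent experiments on two donors per group, with SD. Groups were compared by one-way ANOVA with Bonferroni post-test.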

[11] = system: Fibroblast; test: Effect on pro-inflammatory related gene expression in non-diabetic young human primary fibroblasts assessed as IL1R1 mRNA levels at 1.96 uM after 6 hrs by qPCR analysis
[12] = system: Keratinocyte; test: Effect on pro-inflammatory related gene expression in non-diabetic adult human primary keratinocytes assessed as IL6 mRNA levels at 1.96 uM after 6 hrs by qPCR analysis
[13] = Effect on wound healing activity in non-diabetic adult human primary keratinocytes assessed as upregulation of MIF protein levels at 1.96 uM after 24 hrs by bead-based suspension array analysis; conditions: Keratinocyte
[14] = system: Fibroblast; test: Effect on chemokines related gene expression in non-diabetic adult human primary fibroblasts assessed as WDR26 mRNA levels at 1.96 uM after 6 hrs by qPCR analysis
[15] = system: Keratinocyte; test: Effect on MMP1 mRNA expression levels in non-diabetic adult human primary keratinocytes at 1.96 uM after 6 hrs by qPCR analysis; how it was run: as §2
[16] = system: Fibroblast; test: Effect on pro-inflammatory related gene expression in diabetic adult human primary fibroblasts assessed as IL1R1 mRNA levels at 1.96 uM after 6 hrs by qPCR analysis; how it was run: as §3
[17] = system: Keratinocyte; test: Effect on chemokines related gene expression in diabetic adult human primary keratinocytes assessed as CXCL10 mRNA levels at 1.96 uM after 6 hrs by qPCR analysis
[18] = system: Fibroblast; test: Effect on chemokines related gene expression in non-diabetic adult human primary fibroblasts assessed as CCL2 mRNA levels at 9.81 uM after 6 hrs by qPCR analysis
[19] = system: Keratinocyte; test: Effect on pro-inflammatory related gene expression in non-diabetic young human primary keratinocytes assessed as IL6 mRNA levels at 1.96 uM after 6 hrs by qPCR analysis
[20] = system: Fibroblast; test: Effect on actin cytoskeleton in human non-diabetic primary fibroblasts assessed as formation of thin elongated cellular body at 10 nM after 2 hrs by rhodamine phalloidin-staining based fluorescence microscopic analysis; how it was run: as §1
[21] = system: Keratinocyte; test: Effect on pro-inflammatory related gene expression in non-diabetic young human primary keratinocytes assessed as TNF mRNA levels at 9.81 uM after 6 hrs by qPCR analysis
[22] = system: Keratinocyte; test: Effect on pro-inflammatory related gene expression in diabetic adult human primary keratinocytes assessed as TNF mRNA levels at 1.96 uM after 6 hrs by qPCR analysis
[23] = system: Keratinocyte; test: Effect on pro-inflammatory related gene expression in diabetic adult human primary keratinocytes assessed as IL1R1 mRNA levels at 9.81 uM after 6 hrs by qPCR analysis
[24] = system: Keratinocyte; test: Effect on growth factor related gene expression in diabetic adult human primary keratinocytes assessed as GDF15 mRNA levels at 9.81 uM after 6 hrs by qPCR analysis; how it was run: as §4
[25] = system: Fibroblast; test: Effect on pro-inflammatory related gene expression in diabetic adult human primary fibroblasts assessed as IL1R1 mRNA levels at 9.81 uM after 6 hrs by qPCR analysis; how it was run: as §3
[26] = system: Fibroblast; test: Effect on pro-inflammatory related gene expression in diabetic adult human primary fibroblasts assessed as IL6 mRNA levels at 9.81 uM after 6 hrs by qPCR analysis; how it was run: as §3
[27] = Effect on wound healing activity in non-diabetic adult human primary keratinocytes assessed as upregulation of IL8 protein levels at 1.96 uM after 24 hrs by bead-based suspension array analysis; conditions: Keratinocyte
[28] = system: Keratinocyte; test: Effect on growth factor related gene expression in non-diabetic adult human primary keratinocytes assessed as GDF15 mRNA levels at 1.96 uM after 6 hrs by qPCR analysis; how it was run: as §4
[29] = system: Fibroblast; test: Effect on antioxidant related gene expression in non-diabetic adult human primary fibroblasts assessed as NFE2L2 mRNA levels at 1.96 uM after 6 hrs by qPCR analysis
[30] = system: Keratinocyte; test: Effect on chemokines related gene expression in diabetic adult human primary keratinocytes assessed as CXCL10 mRNA levels at 9.81 uM after 6 hrs by qPCR analysis

C=C(C)[C@@H]1CC[C@]2(CO)CC[C@]3(C)[C@H](CC[C@@H]4[C@@]5(C)CC[C@H](O)C(C)(C)[C@@H]5CC[C@]43C)[C@@H]12 [BETULIN]
fold change (FC) [1]: 214
Activity [2]: Active
fold change (FC) [3]: 2
fold change (FC) [4]: 1.7
fold change (FC) [5]: 14.7
fold change (FC) [6]: 24.2
fold change (FC) [7]: 2
fold change (FC) [8]: 1.8
fold change (FC) [9]: 1.4
fold change (FC) [10]: 1.4
fold change (FC) [11]: 3.7
fold change (FC) [12]: 16.2
Activity [13]: Active
fold change (FC) [14]: 0.9
fold change (FC) [15]: 1
fold change (FC) [16]: 1.7
fold change (FC) [17]: 6
fold change (FC) [18]: 197
fold change (FC) [19]: 3.6
Activity [20]: Active
fold change (FC) [21]: 6
fold change (FC) [22]: 5.3
fold change (FC) [23]: 0.9
fold change (FC) [24]: 2.5
fold change (FC) [25]: 1.9
fold change (FC) [26]: 5.3
Activity [27]: Active
fold change (FC) [28]: 1
fold change (FC) [29]: 1.3
fold change (FC) [30]: 12.1
